Source: article PMC12279052 (RSC Advances, 2025)
Values after ≈ are worked out from the molar mass of the structure shown.

Key:
[1] = test system: Escherichia coli ATCC25922; assay: Antibacterial activity, broth dilution MIC; format: cell-based
[2] = test system: Candida albicans ATCC10231; assay: Antimicrobial activity, broth dilution MIC; format: cell-based
[3] = test system: Cutibacterium acnes ATCC6919; assay: Antibacterial activity, broth dilution MIC; format: cell-based
[4] = test system: human lung cancer cell line A549; assay: Cell toxicity assay, MTT; format: cell-based
[5] = test system: human hepatocellular carcinoma cell line HepG2; assay: Cell toxicity assay, MTT; format: cell-based
[6] = Thermal stability by TG/DTG; format: physicochemical; details: first decomposition process, 10 K min^−1, argon
Summary of the method: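 Simultaneous thermal analysis ran from 30–500 °C at 10 K min−1 on 3–5 mg sample in an Al2O3 crucible, with α-Al2O3 as reference. Argon served as protective gas at 20 mL min−1 and as purge gas at 60 mL min−1.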

[7] = Octanol–water partition coefficient, shake-flask method; format: physicochemical
Summary of the method: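 Shake-flask partitioning was run at 25 and 37 °C in water, SGF (pH 1.2), SIF (pH 6.8) or SBF (pH 7.4). Fluids were prepared per USP without enzyme and pre-saturated with n-octanol (24 h shaking, 24 h separation). Test compound in buffer-saturated octanol (5 mL) was shaken 24 h with 5 mL octanol-saturated buffer, then centrifuged 10 min. The octanol phase was read by UV at 200 nm, and log Ko/w = log Co/(C−Co).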

[8] = Conductivity in low concentration region; format: physicochemical; details: in water
Summary of the method: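 Conductivity of aqueous test compound solutions was measured at each temperature in double-distilled deionized water (0.8 − 1.0 × 10−4 S m−1 at 298.15 K). The digital meter and electrode were calibrated with standard KCl, and the thermostat held ±0.02 K; relative standard uncertainty was ±3%.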

[9] = Aggregation in water by electrical conductivity; format: physicochemical; details: for cmc: conductivity, water; for ionization degree α: micelle (cmc); for ΔG^0m / ΔH^0m / ΔS^0m / −TΔS^0m: micellization (cmc)
Summary of the method: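 Conductivity of aqueous test compound solutions was measured with a digital conductivity meter and electrode, calibrated against standard KCl, with a thermostat holding ±0.02 K and ±3% relative uncertainty. cmc and cac were taken from the break points, found by fitting the Aguiar equation. α came from the ratio of post- to pre-transition slopes (A2/A1), and micellization thermodynamic functions from the mass action model.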

[10] = Steady-state fluorescence with pyrene probe; format: physicochemical; details: 298.15 K; for cmc: Fluorescence (pyrene I1/I3), water; for N agg (aggregation number): ST = 2.5 cmc, fluorescence quenching with CPC
Summary of the method: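 Pyrene (1 μM) served as probe at 298.15 K. Excitation was 335 nm, emission 355–650 nm, slits 2.5 nm, 700 V, 240 nm min−1, in a 1 cm quartz cuvette. cmc came from a Boltzmann fit of I1/I3 (373/384 nm). For Nagg, test compound at 2.5 cmc was quenched with cetylpyridinium chloride at 0.2–1.0 × 10−4 mol dm−3, and Nagg was derived from linear ln(I0/I) versus [Q].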

[11] = Density measurement, apparent molar volume at infinite dilution in water; format: physicochemical; details: aqueous solution
Summary of the method: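 Solution density was measured with a vibrating-tube densitometer calibrated with dry air and double-distilled water, with Peltier temperature control at ±0.01 K and density uncertainty 2.0 × 10−4 g cm−3. Apparent molar volumes were computed versus molality. Infinite-dilution values came from the Redlich–Mayer equation with empirical parameters Sv and Bv.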

[12] = test system: Staphylococcus aureus ATCC29213; assay: Antibacterial activity, broth dilution MIC; format: cell-based; details: S. aureus, n = 3
[13] = pH = 7.0 (ultrapure water), 25 °C
[14] = pH = 7.0 (ultrapure water), 37 °C

## O=C1CCC[C@@H]2[C@H]3CCCN4CCC[C@@H](CN12)[C@@H]34 [Matrine, reference compound]
[1]; Escherichia coli, ATCC25922
  MIC: 50.3 mM (≈ 12.5 mg/mL)
[2]; Candida albicans, ATCC10231
  MIC: 25.2 mM (≈ 6.26 mg/mL)
[3]; Cutibacterium acnes, ATCC6919
  MIC: 50.3 mM (≈ 12.5 mg/mL)
[4]; Homo sapiens, A549, 24 h
  IC50: 11.8 mM
[5]; Homo sapiens, HepG2, 24 h
  IC50: 4.27 mM

## CCCCCCC(=O)O.O=C1CCC[C@@H]2[C@H]3CCCN4CCC[C@@H](CN12)[C@@H]34 [[Mat][C7]]
[6]
  T onset (onset decomposition temperature): 185.5 °C
[7]; pH = 1.2 (SGF), 25 °C
  Log K o/w: −0.36
[7]; pH = 1.2 (SGF), 37 °C
  Log K o/w: 0.07
[7]; pH = 6.8 (SIF), 25 °C
  Log K o/w: 0.01
[7]; pH = 6.8 (SIF), 37 °C
  Log K o/w: 0.25
[7]; [13]
  Log K o/w: 0.42
[7]; [14]
  Log K o/w: 0.69
[7]; pH = 7.4 (SBF), 25 °C
  Log K o/w: 0.83
[7]; pH = 7.4 (SBF), 37 °C
  Log K o/w: 1.01
[8]; 298.15 K
  Association constant KA: 6.11 ± 0.61 dm^3 mol^−1
  Limiting molar conductivity Λ0: 47.78 ± 0.03 S cm^2 mol^−1
[8]; 303.15 K
  Association constant KA: 3.91 ± 0.48 dm^3 mol^−1
  Limiting molar conductivity Λ0: 52.96 ± 0.03 S cm^2 mol^−1
[8]; 308.15 K
  Association constant KA: 1.53 ± 0.37 dm^3 mol^−1
  Limiting molar conductivity Λ0: 59.37 ± 0.03 S cm^2 mol^−1
[9]; 293.15 K
  cmc: 0.00511 mol/kg
  ionization degree α: 0.8986
  ΔG^0m: -5.961 kcal/mol
  ΔH^0m: -0.956 kcal/mol
  ΔS^0m: 71.43 J mol^−1 K^−1
  −TΔS^0m: -5.005 kcal/mol
[9]; 298.15 K
  cmc: 0.00524 mol/kg
  ionization degree α: 0.8976
  ΔG^0m: -6.054 kcal/mol
  ΔH^0m: -0.92 kcal/mol
  ΔS^0m: 72.03 J mol^−1 K^−1
  −TΔS^0m: -5.134 kcal/mol
[9]; 303.15 K
  cmc: 0.00536 mol/kg
  ionization degree α: 0.8989
  ΔG^0m: -6.133 kcal/mol
  ΔH^0m: -0.88 kcal/mol
  ΔS^0m: 72.51 J mol^−1 K^−1
  −TΔS^0m: -5.253 kcal/mol
[9]; 308.15 K
  cmc: 0.00549 mol/kg
  ionization degree α: 0.8927
  ΔG^0m: -6.252 kcal/mol
  ΔH^0m: -0.839 kcal/mol
  ΔS^0m: 73.51 J mol^−1 K^−1
  −TΔS^0m: -5.413 kcal/mol
[9]; 313.15 K
  cmc: 0.00558 mol/kg
  ionization degree α: 0.8987
  ΔG^0m: -6.31 kcal/mol
  ΔH^0m: -0.786 kcal/mol
  ΔS^0m: 73.80 J mol^−1 K^−1
  −TΔS^0m: -5.523 kcal/mol
[10]
  cmc: 0.00554 mol/kg
  N agg (aggregation number): 25
[11]; 293.15 K
  Apparent molar volume at infinite dilution V^0 2,φ: 321.56 ± 0.09 cm^3 mol^−1
[11]; 298.15 K
  Apparent molar volume at infinite dilution V^0 2,φ: 323.31 ± 0.11 cm^3 mol^−1
[11]; 303.15 K
  Apparent molar volume at infinite dilution V^0 2,φ: 324.72 ± 0.10 cm^3 mol^−1
[11]; 308.15 K
  Apparent molar volume at infinite dilution V^0 2,φ: 326.82 ± 0.20 cm^3 mol^−1
[1]; E. coli, n = 3
  MIC: 33.0 mM
[12]
  MIC: 132.1 mM
[2]; C. albicans, n = 3
  MIC: 66.0 mM
[3]; C. acnes, n = 3
  MIC: 66.0 mM
[4]; A549, MTT, 24 h, n = 3
  IC50: 14 mM
[5]; HepG2, MTT, 24 h, n = 3
  IC50: 4.47 mM

## CCCCCCCCC(=O)O.O=C1CCC[C@@H]2[C@H]3CCCN4CCC[C@@H](CN12)[C@@H]34 [[Mat][C9]]
[6]
  T onset (onset decomposition temperature): 196.3 °C
[7]; pH = 1.2 (SGF), 25 °C
  Log K o/w: −0.33
[7]; pH = 1.2 (SGF), 37 °C
  Log K o/w: 0.14
[7]; pH = 6.8 (SIF), 25 °C
  Log K o/w: 0.02
[7]; pH = 6.8 (SIF), 37 °C
  Log K o/w: 0.34
[7]; [13]
  Log K o/w: 0.68
[7]; [14]
  Log K o/w: 0.81
[7]; pH = 7.4 (SBF), 25 °C
  Log K o/w: 0.96
[7]; pH = 7.4 (SBF), 37 °C
  Log K o/w: 1.12
[8]; 298.15 K
  Association constant KA: 6.74 ± 0.44 dm^3 mol^−1
  Limiting molar conductivity Λ0: 47.11 ± 0.02 S cm^2 mol^−1
[8]; 303.15 K
  Association constant KA: 4.14 ± 0.68 dm^3 mol^−1
  Limiting molar conductivity Λ0: 52.90 ± 0.04 S cm^2 mol^−1
[8]; 308.15 K
  Association constant KA: 1.72 ± 1.03 dm^3 mol^−1
  Limiting molar conductivity Λ0: 59.10 ± 0.07 S cm^2 mol^−1
[9]; 293.15 K
  cmc: 0.00449 mol/kg
  ionization degree α: 0.8848
  ΔG^0m: -6.121 kcal/mol
  ΔH^0m: -0.805 kcal/mol
  ΔS^0m: 75.88 J mol^−1 K^−1
  −TΔS^0m: -5.315 kcal/mol
[9]; 298.15 K
  cmc: 0.00459 mol/kg
  ionization degree α: 0.8890
  ΔG^0m: -6.188 kcal/mol
  ΔH^0m: -0.767 kcal/mol
  ΔS^0m: 76.06 J mol^−1 K^−1
  −TΔS^0m: -5.421 kcal/mol
[9]; 303.15 K
  cmc: 0.00467 mol/kg
  ionization degree α: 0.8957
  ΔG^0m: -6.243 kcal/mol
  ΔH^0m: -0.727 kcal/mol
  ΔS^0m: 76.13 J mol^−1 K^−1
  −TΔS^0m: -5.516 kcal/mol
[9]; 308.15 K
  cmc: 0.00475 mol/kg
  ionization degree α: 0.8931
  ΔG^0m: -6.348 kcal/mol
  ΔH^0m: -0.686 kcal/mol
  ΔS^0m: 76.88 J mol^−1 K^−1
  −TΔS^0m: -5.662 kcal/mol
[9]; 313.15 K
  cmc: 0.00483 mol/kg
  ionization degree α: 0.8922
  ΔG^0m: -6.446 kcal/mol
  ΔH^0m: -0.643 kcal/mol
  ΔS^0m: 77.53 J mol^−1 K^−1
  −TΔS^0m: -5.803 kcal/mol
[10]
  cmc: 0.00461 mol/kg
  N agg (aggregation number): 64
[11]; 293.15 K
  Apparent molar volume at infinite dilution V^0 2,φ: 353.45 ± 0.11 cm^3 mol^−1
[11]; 298.15 K
  Apparent molar volume at infinite dilution V^0 2,φ: 355.41 ± 0.17 cm^3 mol^−1
[11]; 303.15 K
  Apparent molar volume at infinite dilution V^0 2,φ: 357.32 ± 0.16 cm^3 mol^−1
[11]; 308.15 K
  Apparent molar volume at infinite dilution V^0 2,φ: 360.15 ± 0.14 cm^3 mol^−1
[1]; E. coli, n = 3
  MIC: 30.7 mM
[12]
  MIC: 7.7 mM
[2]; C. albicans, n = 3
  MIC: 0.96 mM
[3]; C. acnes, n = 3
  MIC: 3.84 mM
[4]; A549, MTT, 24 h, n = 3
  IC50: 3.15 mM
[5]; HepG2, MTT, 24 h, n = 3
  IC50: 2.12 mM
